Test results: ChEMBL document CHEMBL1933030, “Conjugation of spermine enhances cellular uptake of the stapled peptide-based inhibitors of p53-Mdm2 interaction” (Bioorg Med Chem Lett, 2011)

Assays:
[1] = target: Tumour suppressor p53/oncoprotein Mdm2 (Homo sapiens, UniProt Q00987); experiment: Inhibition of p53-MDM2 interaction by ELISA; format: protein assay
HeLa = experiment: Cellular uptake in human HeLa cells at 10 uM after 2 hrs by FACS analysis relative to control; format: ADME, cell-based
Method in brief: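 HeLa cells were exposed to fluorescein-labelled peptides at 10 μM and analysed by flow cytometry (FACS). Uptake was read as mean cellular fluorescence, shown as representative histograms, and normalized for comparison between peptides.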

Chain of Tumour suppressor p53/oncoprotein Mdm2 (P04637 whole entry): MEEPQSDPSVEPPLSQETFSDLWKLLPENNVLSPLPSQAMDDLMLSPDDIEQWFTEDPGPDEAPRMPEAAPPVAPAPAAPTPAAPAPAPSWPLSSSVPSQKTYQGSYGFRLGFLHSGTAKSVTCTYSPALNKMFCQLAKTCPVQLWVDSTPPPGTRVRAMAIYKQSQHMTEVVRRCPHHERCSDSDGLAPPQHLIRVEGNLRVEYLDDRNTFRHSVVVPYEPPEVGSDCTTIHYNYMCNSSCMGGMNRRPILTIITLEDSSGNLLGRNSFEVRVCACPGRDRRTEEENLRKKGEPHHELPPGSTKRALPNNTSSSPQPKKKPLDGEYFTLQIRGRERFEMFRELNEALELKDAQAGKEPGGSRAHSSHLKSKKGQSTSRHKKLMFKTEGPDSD
Chain of Tumour suppressor p53/oncoprotein Mdm2 (Q00987 whole entry): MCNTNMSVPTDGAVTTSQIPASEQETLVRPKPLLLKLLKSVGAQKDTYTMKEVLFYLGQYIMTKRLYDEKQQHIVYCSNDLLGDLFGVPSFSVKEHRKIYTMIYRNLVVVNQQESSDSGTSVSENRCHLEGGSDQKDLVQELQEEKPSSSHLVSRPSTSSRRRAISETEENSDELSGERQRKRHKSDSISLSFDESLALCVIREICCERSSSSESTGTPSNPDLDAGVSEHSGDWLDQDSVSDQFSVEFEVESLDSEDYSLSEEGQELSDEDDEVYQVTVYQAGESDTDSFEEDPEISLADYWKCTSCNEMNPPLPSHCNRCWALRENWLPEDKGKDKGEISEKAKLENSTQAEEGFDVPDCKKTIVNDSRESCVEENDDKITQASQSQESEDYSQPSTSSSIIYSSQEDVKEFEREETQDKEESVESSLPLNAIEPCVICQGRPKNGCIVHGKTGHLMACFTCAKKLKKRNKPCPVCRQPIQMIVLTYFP

IC50 [1] [nM]	Drug uptake (HeLa) [%]	SMILES
57	–	CC(=O)N[C@@H](CC(C)C)C(=O)N[C@H](C(=O)N[C@@H](Cc1ccccc1)C(=O)N[C@@H](CS)C(=O)N[C@@H](Cc1cnc[nH]1)C(=O)N[C@@H](Cc1ccc(O)cc1)C(=O)N[C@@H](Cc1c[nH]c2ccccc12)C(=O)N[C@@H](C)C(=O)N[C@@H](CCC(N)=O)C(=O)N[C@@H](CC(C)C)C(=O)N[C@@H](CS)C(=O)N[C@@H](CO)C(N)=O)[C@@H](C)O
13	–	CC(=O)N[C@@H](CC(C)C)C(=O)N[C@H](C(=O)N[C@@H](Cc1ccccc1)C(=O)N[C@H](CS)C(=O)N[C@@H](Cc1cnc[nH]1)C(=O)N[C@@H](Cc1ccc(O)cc1)C(=O)N[C@@H](Cc1c[nH]c2ccccc12)C(=O)N[C@@H](C)C(=O)N[C@@H](CCC(N)=O)C(=O)N[C@@H](CC(C)C)C(=O)N[C@@H](CS)C(=O)N[C@@H](CO)C(N)=O)[C@@H](C)O
–	4.5	CC(C)C[C@H](NC(=O)CCCCCNC(=O)c1ccccc1-c1c2ccc(=O)cc-2oc2cc(O)ccc12)C(=O)N[C@H](C(=O)N[C@@H](Cc1ccccc1)C(=O)N[C@@H](CS)C(=O)N[C@@H](Cc1cnc[nH]1)C(=O)N[C@@H](Cc1ccc(O)cc1)C(=O)N[C@@H](Cc1c[nH]c2ccccc12)C(=O)N[C@@H](C)C(=O)N[C@@H](CCC(N)=O)C(=O)N[C@@H](CC(C)C)C(=O)N[C@@H](CS)C(=O)N[C@@H](CO)C(N)=O)[C@@H](C)O
–	3.3	CC(C)C[C@H](NC(=O)CCCCCNC(=O)c1ccccc1-c1c2ccc(=O)cc-2oc2cc(O)ccc12)C(=O)N[C@H](C(=O)N[C@@H](Cc1ccccc1)C(=O)N[C@H](CS)C(=O)N[C@@H](Cc1cnc[nH]1)C(=O)N[C@@H](Cc1ccc(O)cc1)C(=O)N[C@@H](Cc1c[nH]c2ccccc12)C(=O)N[C@@H](C)C(=O)N[C@@H](CCC(N)=O)C(=O)N[C@@H](CC(C)C)C(=O)N[C@@H](CS)C(=O)N[C@@H](CO)C(N)=O)[C@@H](C)O
